Bioassay records as filed in PubChem.
Sampled rows, rich in hits. Any-hit rate of the full collection: about 3.7%.
KCNK3 inh – human KCNK3 channel inhibition, primary screen; CHO-KCNK3 thallium flux, FluxOR fluorescence; active compounds read low; 340,000 compounds, 0.84% hits; AID 602410; O14649; B-score at 10 µM;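 active = B-score under library mean minus 4 SD, starting fluorescence ratio at most library mean plus 5 SD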;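 note: more negative B-score means stronger inhibition of thallium flux through KCNK3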
hERG protect – shields human hERG channel from block by proarrhythmic agents. Q12809. CHO-hERG, FluxOR thallium flux, dofetilide IC70 present. activation (rescue from dofetilide block), less the hit threshold, % at 10 µM. 310,000 compounds, 0.51% hits. AID 1511;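 active = activation above the mean of controls blocked by dofetilide plus 5 SD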;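 note: thallium influx through hERG after potassium depolarization seen as dye fluorescence rise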
KCNQ1 act – potentiates or activates the human KCNQ1 potassium channel. AID 2648. 310,000 compounds, 0.35% hits. CHO-K1 KCNQ1, thallium flux FluxOR fluorescence; active compounds read high. B-score at 10 µM. P51787;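 active = fluorescence ratio B-score, a plate-corrected score, at least three library SD, with initial intensity B-score within 5 SD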
Target sequence (P51787 whole entry, looked up): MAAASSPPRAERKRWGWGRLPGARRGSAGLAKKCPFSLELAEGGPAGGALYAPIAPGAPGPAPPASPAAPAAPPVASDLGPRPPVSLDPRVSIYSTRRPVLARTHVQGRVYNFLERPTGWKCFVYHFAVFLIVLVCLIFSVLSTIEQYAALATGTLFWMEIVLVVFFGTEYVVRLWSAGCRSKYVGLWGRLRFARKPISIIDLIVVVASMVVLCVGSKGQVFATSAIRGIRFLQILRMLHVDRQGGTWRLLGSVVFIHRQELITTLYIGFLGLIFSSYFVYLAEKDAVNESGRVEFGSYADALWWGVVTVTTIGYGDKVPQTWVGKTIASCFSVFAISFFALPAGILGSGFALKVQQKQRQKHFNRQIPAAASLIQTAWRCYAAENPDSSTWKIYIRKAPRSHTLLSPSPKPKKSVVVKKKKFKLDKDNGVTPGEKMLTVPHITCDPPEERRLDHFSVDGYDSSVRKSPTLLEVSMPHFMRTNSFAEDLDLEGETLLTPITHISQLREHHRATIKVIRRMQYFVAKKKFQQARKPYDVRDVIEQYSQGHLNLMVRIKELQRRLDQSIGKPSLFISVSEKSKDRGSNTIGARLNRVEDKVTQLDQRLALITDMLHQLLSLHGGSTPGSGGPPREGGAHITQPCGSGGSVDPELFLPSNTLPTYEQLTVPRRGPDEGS
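Test system: CHO-K1 cells stably expressing KCNQ1 / Medium: assay buffer / Also added: depolarizing K+/Tl+ stimulus, K2SO4 and Tl2SO4 each 12.5 mM in 5x stock / Incubation: 90 min dye loading and 20 min compound exposure, both at room temperature / Signal: thallium influx via FluxOR fluorescence, kinetic imaging / Evaluation: B score of baseline-normalized fluorescence ratio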
KCNQ1 inh – inhibitors of human KCNQ1 potassium channel. B-score at 10 µM. CHO-K1 KCNQ1, FluxOR thallium flux fluorescence; active compounds read high. AID 2642. 310,000 compounds, 1.3% hits. P51787;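 active = compounds whose thallium flux B-score, printed positive for inhibition, exceeds three library SD while starting fluorescence stays within three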;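 note: channel opened by potassium depolarization with thallium stimulus after 20 min compound exposure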
Kir21 block – Kir2.1 (mouse) channel inhibition | P35561 | HEK293-Kir2.1, FluxOR thallium flux fluorescence; active compounds read low | AID 1672 | B-score at 10 µM | 310,000 compounds, 0.85% hits;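 active = fluorescence ratio B-score at or below minus 3 SD of library scores, with starting-brightness B-score within 2 SD, cut at about -4.2 in these data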;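 note: channel flux triggered by added potassium and thallium sulfate stimulus; B-score of peak minus minimum fluorescence over baseline after thallium stimulus; more negative B-score means stronger Kir2.1 block with less thallium influx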
KCNK9 inh – inhibitors of human KCNK9 two-pore domain potassium channel. Q9NPC2. HEK293 KCNK9, FluxOR thallium flux fluorescence; active compounds read low. B-score at 10 µM. 310,000 compounds, 1.2% hits. AID 488922;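 active = ratio B-score over 3 SD below the library mean, with starting fluorescence within 5 SD of its mean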;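 note: negative B-score means less thallium flux so channel inhibition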
The depositor's hits bear a star; i = inactive; / = no result given.

SMILES	KCNK3 inh	hERG protect	KCNQ1 act	KCNQ1 inh	Kir21 block	KCNK9 inh
CN1c2ccccc2-c2nc3ccccc3n2C1c1ccncc1 (stereo unspecified)	i	-7	i	i	0.03	i
COc1cccc(-c2nc(CS(=O)(=O)CC(=O)NCCCN3CCOCC3)c(C)o2)c1	i	-7	i	i	-0.22	i
COc1ccc(CC(=O)NC(C)c2nnc(SCCOc3ccc(OC)cc3)n2C)cc1 (stereo unspecified)	i	-17	i	i	-4.3*	i
COc1cc2ncc(S(=O)(=O)c3ccccc3)c(N3CCC4(CC3)OCCO4)c2cc1OC	i	-14	i	i	0.32	i
Clc1ccc(/C=C/c2nc3ccccc3[nH]2)cc1	i	-7	i	i	1.2	i
CSc1nnc(C)c(=O)n1COC(=O)c1ccccc1	i	-8	i	i	0.65	i
CCCC1CCC(c2ccc(C(N)=O)cc2)CC1 (stereo unspecified)	i	-2	i	i	0.51	i
O=c1ccc(-c2nc3ccccc3n2Cc2ccc(Cl)cc2)c[nH]1	i	-12	10*	i	-0.08	i
Cc1cccc(CN2CCN(c3ncccn3)CC2)c1	i	2	i	i	-0.65	i
O=C(COC(=O)CNC(=O)c1ccccc1)Nc1nnc(-c2ccccc2)o1	i	-4	i	i	0.04	i
O=C(COC(=O)C1CC1)NCCc1ccc(Cl)cc1	i	/	/	/	/	/
Cc1ccccc1OC(C)C(=O)NCCC1=CCCCC1 (stereo unspecified)	i	-7	i	i	-8.9*	i
Cc1cccc2nc(-c3cccnc3)c(Nc3ccccc3)n12	i	0	i	i	-1.2	i
CC(OCC(O)CN(C)CCOc1ccccc1)c1ccc(Cl)cc1 (stereo unspecified)	i	-10	i	i	-5*	i
CC(/C=N/NC(=O)c1ccccc1F)c1ccccc1 (stereo unspecified)	i	-7	i	i	0.45	i
FC(F)(F)c1ccc(NC(=S)NCc2ccccc2)cc1	i	-15	i	i	-1.3	i
C/C(=N\N(c1ccccc1)c1ccccc1)c1ccc(O)cc1	i	-11	i	i	-5.1*	i
CN(CCOc1ccc(Cl)cc1)C(=O)CN1C(=O)NC2(CCCCC2)C1=O	i	-11	i	i	2	i
CC(Oc1ccc(Cl)cc1)C(=O)N1CCCc2ccccc21 (stereo unspecified)	i	-7	i	i	-5.7*	i
Clc1ccc(OCCOCCN2CCc3ccccc3C2)c(Cl)c1	i	-18	i	i	-15*	i
c1ccc(CN(Cc2ccco2)C(c2ccncc2)c2nnnn2C2CCCC2)cc1 (stereo unspecified)	i	-4	i	i	0.55	i
COC(=O)N/N=C\c1c(C)nn(-c2ccccc2)c1Cl	i	-9	i	i	-1.4	i
Fc1ccc(CNCCC(Cc2ccccc2)c2ccco2)cc1 (stereo unspecified)	i	-14	i	i	-15*	i
COc1ccc(CCNC(=O)COC(=O)Cc2cccc3ccccc23)cc1	i	-5	i	i	-12*	i
COc1ccccc1OC(=O)Nc1ccc(Cl)cc1	i	-10	i	6*	1.2	i
SMILES	KCNK3 inh	hERG protect	KCNQ1 act	KCNQ1 inh	Kir21 block	KCNK9 inh
OCc1cn(-c2ccccc2)nc1-c1ccc(-c2nn(-c3ccccc3)cc2CO)cc1	i	-10	i	i	-0.28	i
Cc1ccccc1OCCC(=O)OCC(=O)N(C)c1c(N)n(Cc2ccccc2)c(=O)[nH]c1=O	i	-8	i	i	-0.15	i
Cc1ccc(C(OCC(O)CNC(C)c2ccccc2)c2ccccc2)cc1 (stereo unspecified)	i	-18	i	i	-6*	i
CC[C@H](C)/C=C(C)/C=C/C(=O)Cc1cc(O)c(C)c(O)c1C=O	-10*	-14	i	11*	-1.3	i
CC(/C=C1\SC(=S)N(c2ccc(C(=O)O)cc2)C1=O)=C\c1ccccc1	i	5.1*	i	i	2.1	i
CCOc1cccc(C(=O)Nc2cccc(C(C)=O)c2)c1	i	-6	i	i	-4	i
O=C(CCSc1ccccc1)Nc1nccs1	i	-5	i	i	1.2	i
CCOC(=O)c1c(C)[nH]c(C)c1C(=O)COC(=O)c1cc2ccccc2cc1OC	i	-8	i	i	-2.8	-7.7*
COc1ccc(NS(=O)(=O)c2ccc3ccccc3c2)c2ncccc12	i	5.7*	11*	i	-0.7	i
CCCN(CC(=O)Nc1ccccc1C)C(=O)C1CCN(C(=O)Nc2ccccc2)CC1	i	-13	i	i	0.78	i
CC1(C)SC(=S)N(/N=C/c2cccnc2)C1N(O)C(=O)Nc1ccccc1 (stereo unspecified)	i	-4	i	i	-0.64	i
CCOC(=O)C(C)On1c(-c2ccc(Cl)cc2)nc2ccc([N+](=O)[O-])cc21 (stereo unspecified)	i	-2	i	9*	0.57	i
O=C1C2C3C=CC(C3)C2C(=O)N1/N=C/c1cc(Br)cc([N+](=O)[O-])c1O (stereo unspecified)	i	-6	i	7*	2.2	i
Cc1cccc(Cn2c(Cc3ccccc3)nc3ccccc32)c1	i	-13	i	i	-11*	i
CCCCCCn1c(-c2cccs2)n[nH]c1=S	i	7.9*	i	i	-1.3	i
COC(=O)c1ccccc1NC(=S)N(Cc1ccc2c(c1)OCO2)Cc1cc2ccc(C)cc2[nH]c1=O	i	-7	i	6*	-0.01	i
CN(Cc1ccccc1)C(=O)CN1CCN(C(c2ccccc2)c2ccccc2)CC1	i	-21	i	i	-2.1	i
CN(CC(=O)Nc1ccccc1C(F)(F)F)C(=O)c1ccccc1Sc1ccccc1C#N	-9.2*	/	/	/	/	/
Cc1cccc(NC(=O)c2ccc(Cl)c(S(=O)(=O)N3CCc4ccccc43)c2)n1	-11*	/	/	/	/	/
Clc1ccc(OCCCNCc2ccccc2)c2ccccc12	i	-23	i	i	-13*	i
CCOC(=O)Cn1c(COc2ccccc2OC)[n+](C)c2ccccc21	i	-7	i	i	0.05	i
O=C(/C=C/c1ccccc1)CC(O)(c1ccccc1)C(F)(F)F (stereo unspecified)	i	-10	i	i	-6.3*	i
COc1cccc(CNC(=O)CCC(=O)N2CCOCC2)c1	i	/	/	/	/	/
CCN(CC)c1ccc(/C=c2\sc3nc4ccccc4n3c2=O)c(O)c1	i	-36	i	9*	-1.1	i
